Assay results published in paper PMC4201343 (ACS Chemical Biology, 2014).
Counter-ions that a name gives are not always drawn. Like-named read-outs stand apart in the source and are kept apart here.

Assays:
E. coli SSB = E. coli SSB (Escherichia coli, UniProt P0AGE0); assay: FP-based binding assay with SSB in place of NS3h; settings: for inhibition at 100 µM: read-out: SSB (% I): percent inhibition of SSB binding to Cy5-dT15; for SSB (% I): percent inhibition of SSB binding to Cy5-dT15: 100 μM of each compound; for SSB binding inhibition relative to NS3h binding inhibition: 100 μM
Procedure, shortened: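 Fluorescence polarisation assay with E. coli SSB in place of NS3h, using Cy5-dT15 (or Cy5-rU15 for titrations). Screen compounds were pin-transferred to 100 μM final, 1% DMSO. Excitation 635 nm, emission 667 nm; G-factor from probe-only wells. Percent inhibition was normalised to DMSO and to unlabeled dT20 or 100 μM primuline controls.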

HCV NS3h = molecular target: T1, HCV NS3h (Hepatitis C virus genotype 1b, UniProt Q9WMX2); assay: FP-based binding assay, NS3h displacement from Cy5-dT15 DNA; set-up: species or system hepatitis C virus genotype 1b (con1); settings: for NS3h (% I): percent inhibition of NS3h binding to Cy5-dT15: 100 μM of each compound; for ability to inhibit HCV helicase binding to DNA (in words): compared with ebselen; for inhibition at 100 µM: read-out: NS3h (% I): percent inhibition of NS3h binding to Cy5-dT15, 100 μM of each compound
T1 sequence (Q9WMX2 1190-1657 limits assumed): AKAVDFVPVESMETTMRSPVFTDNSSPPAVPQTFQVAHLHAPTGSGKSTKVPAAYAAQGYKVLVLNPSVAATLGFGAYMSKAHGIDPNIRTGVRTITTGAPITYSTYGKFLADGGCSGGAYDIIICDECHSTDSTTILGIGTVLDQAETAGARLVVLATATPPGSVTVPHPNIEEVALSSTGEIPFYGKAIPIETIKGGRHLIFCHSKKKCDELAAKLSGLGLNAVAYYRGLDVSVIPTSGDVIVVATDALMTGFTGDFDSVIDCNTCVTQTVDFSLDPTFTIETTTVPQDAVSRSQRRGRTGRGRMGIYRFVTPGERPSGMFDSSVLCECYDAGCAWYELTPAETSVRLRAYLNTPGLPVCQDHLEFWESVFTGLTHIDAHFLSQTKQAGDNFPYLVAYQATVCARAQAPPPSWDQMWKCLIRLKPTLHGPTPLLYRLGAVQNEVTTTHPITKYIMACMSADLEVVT
Procedure, shortened: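 Fluorescence polarization with Cy5-dT15 and NS3h: excitation 635 nm; parallel and perpendicular emission read at 667 nm; G-factor taken from probe-only wells. % inhibition normalized to DMSO-only (negative) and 200 nM dT20 or 100 μM primuline (positive) controls. Single-point tests at 100 μM. IC50 is the concentration displacing 50% of NS3h from DNA. Reversibility: 10 μM NS3h preincubated 1 h with test compound, then diluted 100–100 000-fold into Cy5-dT15 and compared with untreated controls.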

[1] = tested on: HCV genotype 2a isolate (JFH1); settings: 20 μM of each compound; ref Gastaminza et al.[9]; cited from earlier work
[2] = tested on: HCV Con1/1b Rluc subgenomic replicon in Huh-7.5 cells; assay: HCV subgenomic replicon assay; format: cell-based, hepatitis C virus genotype 1b; settings: for antiviral potency relative to ebsulfur/ebselen (times more potent): replicon; for therapeutic index (CC50/EC50): replicon EC50 and Huh7.5 CC50
Procedure, shortened: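 Huh-7.5 cells carrying a stable genotype 1b Con1 Renilla luciferase subgenomic replicon (kept in 0.25 mg/mL Geneticin) were seeded at 10 × 10^3 per well. Two-fold compound series, 0.5% final DMSO, 3 days at 37 °C, 5% CO2. Washed cells were lysed and Renilla luminescence read. EC50 is the concentration halving Rluc; CC50 comes from a parallel CellTiter-Glo viability run; three independent titrations.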

NS3h_1b(con1) [3] = molecular target: T2, NS3h_1b(con1) (Hepatitis C virus genotype 1b, con1 …, UniProt Q9WMX2 1190-1657); assay: fluorescence polarization
NS3h_2a(JFH1) = NS3h_2a(JFH1) (Hepatitis C virus genotype 2a, JFH1, UniProt Q99IB8 1194-1661); assay: fluorescence polarization
NS3h_1b(con1) [4] = molecular target: T2, NS3h_1b(con1); assay: fluorescence polarization; remark: listed apart in the source
SSB = SSB (Escherichia coli, UniProt P0AGE0 1-178); assay: fluorescence polarization
NS3h_1b(con1) [5] = molecular target: T2, NS3h_1b(con1); assay: fluorescence polarization; remark: listed apart in the source

Chain of E. coli SSB (P0AGE0 2-178 limits assumed): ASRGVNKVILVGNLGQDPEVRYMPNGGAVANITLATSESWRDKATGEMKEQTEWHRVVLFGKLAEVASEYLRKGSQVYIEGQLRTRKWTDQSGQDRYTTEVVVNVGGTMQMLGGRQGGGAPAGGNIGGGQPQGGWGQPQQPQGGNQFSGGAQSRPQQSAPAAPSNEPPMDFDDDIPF
Chain of SSB (P0AGE0 whole entry): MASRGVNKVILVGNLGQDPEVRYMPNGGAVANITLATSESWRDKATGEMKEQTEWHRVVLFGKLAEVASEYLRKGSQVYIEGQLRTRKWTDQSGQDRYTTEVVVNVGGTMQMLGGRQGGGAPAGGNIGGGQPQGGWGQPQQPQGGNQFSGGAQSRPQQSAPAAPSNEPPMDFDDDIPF
Chain of NS3h_2a(JFH1) (Q99IB8 1194-1661): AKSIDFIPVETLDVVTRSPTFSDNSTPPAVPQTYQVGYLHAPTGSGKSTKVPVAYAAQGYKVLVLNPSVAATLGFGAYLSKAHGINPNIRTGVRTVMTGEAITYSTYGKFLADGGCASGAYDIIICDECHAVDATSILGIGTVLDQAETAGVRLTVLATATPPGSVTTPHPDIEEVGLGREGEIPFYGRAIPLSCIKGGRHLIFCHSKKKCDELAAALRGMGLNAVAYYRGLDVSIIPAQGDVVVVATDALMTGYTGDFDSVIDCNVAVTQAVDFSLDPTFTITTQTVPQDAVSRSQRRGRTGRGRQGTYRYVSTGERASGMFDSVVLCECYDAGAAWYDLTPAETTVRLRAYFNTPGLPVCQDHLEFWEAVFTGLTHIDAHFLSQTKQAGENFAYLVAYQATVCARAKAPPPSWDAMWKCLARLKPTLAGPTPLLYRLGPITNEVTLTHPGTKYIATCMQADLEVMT

O=C1c2c(O)ccc(O)c2C(=O)c2c(NCCNCCO)ccc(NCCNCCO)c21 [Mitoxantrone]
inhibition at 100 µM (E. coli SSB): 121% | NS3h (% I): percent inhibition of NS3h binding to Cy5-dT15 (HCV NS3h; 100 µM): 125% | NS3h (% I): percent inhibition of NS3h binding to Cy5-dT15 (HCV NS3h; listed as mitoxantrone, 100 µM): more than 50%

Cl.NC1CCN(c2cccc(Cl)n2)CC1 [SR 57227A]
SSB (% I): percent inhibition of SSB binding to Cy5-dT15 (E. coli SSB): 133% | HCV (% I): percent inhibition of HCV replication in cells [1]: 12% | NS3h (% I): percent inhibition of NS3h binding to Cy5-dT15 (HCV NS3h): –1%

O=C(CCn1sc2ccccc2c1=O)Nc1ccccc1 [compound 13, 3-(3-Oxobenzo[d]isothiazol-2(3H)-yl)-N-phenylpropanamide]
decrease in the ability to inhibit HCV helicase (longer linker) (HCV NS3h; relative to peptide-linker analogues): 10 fold

O=c1cc(-c2ccccc2)sn1-c1ccccc1 [compound 14, 2,5-Diphenylisothiazol-3(2H)-one]
ability to inhibit HCV helicase binding to DNA (in words) (HCV NS3h): complete loss of activity

CC(O)CO.N[C@@H](C(=O)N[C@@H]1C(=O)N2C(C(=O)O)=C(CSc3cn[nH]n3)CS[C@H]12)c1ccc(O)cc1 [Seapuron]
SSB binding inhibition relative to NS3h binding inhibition (E. coli SSB): 3–4 times | SSB (% I): percent inhibition of SSB binding to Cy5-dT15 (E. coli SSB): 56% | HCV (% I): percent inhibition of HCV replication in cells [1]: <0% | NS3h (% I): percent inhibition of NS3h binding to Cy5-dT15 (HCV NS3h): 22%

Cn1c2ccccc2c(=O)n1-c1ccccc1 [compound 15, 1-Methyl-2-phenyl-1H-indazol-3(2H)-one]
ability to inhibit HCV helicase binding to DNA (in words) (HCV NS3h): complete loss of activity

CCCCCCCCCOc1ccc2[nH]cc(CCN)c2c1 [5-Nonyloxy-tryptamine]
inhibition at 100 µM (E. coli SSB): 67% | HCV (% I): percent inhibition of HCV replication in cells [1]: 100% | inhibition at 100 µM (HCV NS3h): -8%

O=c1c2cc(F)c(F)cc2sn1-c1ccccc1 [compound 2, 5,6-Difluoro-2-phenylbenzo[d]isothiazol-3(2H)-one]
antiviral potency relative to ebsulfur/ebselen (times more potent) [2]: ~10 times | therapeutic index (CC50/EC50) [2]: ~1

CN(C)[C@@H]1C(O)=C(C(=O)NCN2CCCC2)C(=O)[C@@]2(O)C(O)=C3C(=O)c4c(O)cccc4[C@@](C)(O)[C@H]3C[C@@H]12 [Rolitetracycline]
inhibition at 100 µM (E. coli SSB): 45% | HCV (% I): percent inhibition of HCV replication in cells [1]: <0% | inhibition at 100 µM (HCV NS3h): -4%

CS(=O)(=O)Nc1ccc(Cc2noc(-c3ccc4[nH]cc(CCN)c4c3)n2)cc1.O [L 694247]
SSB (% I): percent inhibition of SSB binding to Cy5-dT15 (E. coli SSB): 37% | HCV (% I): percent inhibition of HCV replication in cells [1]: <0% | NS3h (% I): percent inhibition of NS3h binding to Cy5-dT15 (HCV NS3h): 3%

C=CC1=C(C(=O)O)N2C(=O)[C@@H](NC(=O)C(=NO)c3csc(N)n3)[C@H]2SC1 [Spectrum 001824]
SSB (% I): percent inhibition of SSB binding to Cy5-dT15 (E. coli SSB): 96% | HCV (% I): percent inhibition of HCV replication in cells [1]: 5.8% | NS3h (% I): percent inhibition of NS3h binding to Cy5-dT15 (HCV NS3h): 11%

C=CC1=C(C(=O)O)N2C(=O)[C@@H](NC(=O)C(=NOCC(=O)O)c3csc(N)n3)[C@H]2SC1.O [HMS2052E19]
SSB binding inhibition relative to NS3h binding inhibition (E. coli SSB): 3–4 times | SSB (% I): percent inhibition of SSB binding to Cy5-dT15 (E. coli SSB): 95% | HCV (% I): percent inhibition of HCV replication in cells [1]: <0% | NS3h (% I): percent inhibition of NS3h binding to Cy5-dT15 (HCV NS3h): 28%

O=c1c2ccc(Br)cc2sn1-c1ccccc1 [compound 3, 6-Bromo-2-phenylbenzo[d]isothiazol-3(2H)-one]
antiviral potency relative to ebsulfur/ebselen (times more potent) [2]: ~10 times | therapeutic index (CC50/EC50) [2]: ~1

COc1cccc2c1C(=O)c1c(O)c3c(c(O)c1C2=O)C[C@@](O)(C(=O)CO)C[C@@H]3O[C@H]1C[C@H](N)[C@H](O)[C@H](C)O1 [Doxorubicin Hydrochloride]
inhibition at 100 µM (E. coli SSB): 90% | HCV (% I): percent inhibition of HCV replication in cells [1]: 100% | inhibition at 100 µM (HCV NS3h): 8%

TTTTTTTTTTTTTTTTTTTT (ssDNA) [Cy5-dT20]
binding signal (NS3h_1b(con1) [3]): 1 Ka relative to NS3h_1b(con1) | binding signal (NS3h_2a(JFH1)): ~2 Ka relative to NS3h_1b(con1)

TTTTTTTTTTTTTTT (ssDNA) [Cy5-dT15]
binding result (NS3h_1b(con1) [4]): binds | binding result (SSB): binds

UUUUUUUUUUUUUUU (ssRNA) [Cy5-rU15]
binding result (SSB): binds | binding result (NS3h_1b(con1) [5]): binds
